Reference: ChEMBL document CHEMBL1828609, “Strategies to lower the Pgp efflux liability in a series of potent indole azetidine MCHR1 antagonists” (Bioorg Med Chem Lett, 2011)
Each block holds one compound with its values, some of them ahead of it.

Assays:
[1] = Drug uptake in wild type FVB mouse brain at 15 mg/kg, iv after 1 hr; format: ADME, organism-based; design: dose 15 mg/kg, route intravenous; conditions: read-out: Drug uptake
Procedure, shortened: (§1)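 Single 15 mg/kg intravenous dose given to Pgp knockout and wild-type mice. Brain and plasma levels followed over 8 h, and brain/plasma ratios calculated at each time point.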

[2] = Apparent permeability of the compound at pH 3 to 7.4 by PAMPA method; format: ADME
[3] = Plasma concentration in wild type FVB mouse at 15 mg/kg, iv after 1 hr; format: ADME, organism-based; design: dose 15 mg/kg, route intravenous; procedure, shortened: as §1
[4] = Ratio of drug level in brain to plasma in wild type FVB mouse after 8 hrs; format: ADME, cell-free; conditions: read-out: BPR; procedure, shortened: as §1
[5] = Plasma concentration in wild type FVB mouse at 15 mg/kg, iv after 3 hrs; format: ADME, organism-based; design: dose 15 mg/kg, route intravenous; procedure, shortened: as §1
[6] = Drug uptake in rat brain at 10 mg/kg, po after 4 hrs; format: ADME, organism-based; design: dose 10 mg/kg, route oral; conditions: read-out: Drug uptake
Procedure, shortened: (§2)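 Rats dosed orally at 10 mg/kg. Brain (ng/g) and plasma (ng/mL) levels taken at 4 h, giving the brain-to-plasma exposure comparison.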

[7] = Drug uptake in wild type FVB mouse brain at 15 mg/kg, iv after 6 hrs; format: ADME, organism-based; design: dose 15 mg/kg, route intravenous; conditions: read-out: Drug uptake; procedure, shortened: as §1
[8] = Drug uptake in P-gp transporter knockout FVB mouse brain at 15 mg/kg, iv after 8 hrs; format: ADME, organism-based; design: dose 15 mg/kg, route intravenous; conditions: read-out: Drug uptake; procedure, shortened: as §1
[9] = Drug uptake in P-gp transporter knockout FVB mouse brain at 15 mg/kg, iv after 3 hrs; format: ADME, organism-based; design: dose 15 mg/kg, route intravenous; conditions: read-out: Drug uptake; procedure, shortened: as §1
[10] = Ratio of drug level in brain to plasma in wild type FVB mouse after 6 hrs; format: ADME, cell-free; conditions: read-out: BPR; procedure, shortened: as §1
[11] = target: Voltage-gated inwardly rectifying potassium channel KCNH2 (Homo sapiens, UniProt Q12809); experiment: Inhibition of human ERG
[12] = Apparent permeability of the compound at pH 7.4 by PAMPA method; format: ADME
[13] = Permeability from apical to basolateral side in MDCK cells expressing human MDR1 assessed as compound recovery; format: ADME, cell-based, Canis lupus familiaris; conditions: dog, read-out: permeability
Procedure, shortened: (§3)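 Bidirectional MDR1-MDCK permeability run with 2 h incubation; percent recovery of compound determined for the A-to-B and B-to-A directions.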

[14] = Plasma concentration in rat at 10 mg/kg, po after 4 hrs; format: ADME, organism-based; design: dose 10 mg/kg, route oral; procedure, shortened: as §2
[15] = Apparent permeability from basolateral to apical side in MDCK cells expressing human MDR1 after 2 hrs; format: ADME, cell-based, Canis lupus familiaris; conditions: dog
Procedure, shortened: (§4)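 MDR1-MDCK monolayers; apparent permeability measured in both directions (A-to-B and B-to-A) after 2 h incubation. Efflux ratio calculated as Papp(B-to-A)/Papp(A-to-B).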

[16] = Apparent permeability from apical to basolateral side in MDCK cells expressing human MDR1 after 2 hrs; format: ADME, cell-based, Canis lupus familiaris; conditions: dog; procedure, shortened: as §4
[17] = Ratio of drug level in brain to plasma in P-gp transporter knockout FVB mouse after 1 hr; format: ADME, cell-free; conditions: read-out: BPR; procedure, shortened: as §1
[18] = Plasma concentration in P-gp transporter knockout FVB mouse at 15 mg/kg, iv after 3 hrs; format: ADME, organism-based; design: dose 15 mg/kg, route intravenous; procedure, shortened: as §1
[19] = Ratio of drug level in brain to plasma in P-gp transporter knockout FVB mouse after 3 hrs; format: ADME, cell-free; conditions: read-out: BPR; procedure, shortened: as §1
[20] = Drug uptake in wild type FVB mouse brain at 15 mg/kg, iv after 8 hrs; format: ADME, organism-based; design: dose 15 mg/kg, route intravenous; conditions: read-out: Drug uptake; procedure, shortened: as §1
[21] = Plasma concentration in wild type FVB mouse at 15 mg/kg, iv after 6 hrs; format: ADME, organism-based; design: dose 15 mg/kg, route intravenous; procedure, shortened: as §1
[22] = Permeability from basolateral to apical side in MDCK cells expressing human MDR1 assessed as compound recovery; format: ADME, cell-based, Canis lupus familiaris; conditions: dog, read-out: permeability; procedure, shortened: as §3
[23] = Plasma concentration in P-gp transporter knockout FVB mouse at 15 mg/kg, iv after 1 hr; format: ADME, organism-based; design: dose 15 mg/kg, route intravenous; procedure, shortened: as §1
[24] = target: Melanin-concentrating hormone receptor 1 (Rattus norvegicus, UniProt P97639); experiment: Displacement of [125I]-S36057 from rat MCH1 receptor
[25] = Ratio of drug level in brain to plasma in P-gp transporter knockout FVB mouse after 8 hrs; format: ADME, cell-free; conditions: read-out: BPR; procedure, shortened: as §1
[26] = Ratio of drug level in brain to plasma in wild type FVB mouse after 1 hr; format: ADME, cell-free; conditions: read-out: BPR; procedure, shortened: as §1
[27] = Drug uptake in P-gp transporter knockout FVB mouse brain at 15 mg/kg, iv after 1 hr; format: ADME, organism-based; design: dose 15 mg/kg, route intravenous; conditions: read-out: Drug uptake; procedure, shortened: as §1
[28] = Drug uptake in P-gp transporter knockout FVB mouse brain at 15 mg/kg, iv after 6 hrs; format: ADME, organism-based; design: dose 15 mg/kg, route intravenous; conditions: read-out: Drug uptake; procedure, shortened: as §1
[29] = Efflux ratio of permeability from basolateral to apical over apical to basolateral side of MDCK cells expressing human MDR1 after 2 hrs; format: ADME, cell-based, Canis lupus familiaris; conditions: dog; procedure, shortened: as §4
[30] = Ratio of drug level in brain to plasma in P-gp transporter knockout FVB mouse after 6 hrs; format: ADME, cell-free; conditions: read-out: BPR; procedure, shortened: as §1
[31] = Plasma concentration in P-gp transporter knockout FVB mouse at 15 mg/kg, iv after 8 hrs; format: ADME, organism-based; design: dose 15 mg/kg, route intravenous; procedure, shortened: as §1
[32] = Plasma concentration in P-gp transporter knockout FVB mouse at 15 mg/kg, iv after 6 hrs; format: ADME, organism-based; design: dose 15 mg/kg, route intravenous; procedure, shortened: as §1
[33] = Drug uptake in wild type FVB mouse brain at 15 mg/kg, iv after 3 hrs; format: ADME, organism-based; design: dose 15 mg/kg, route intravenous; conditions: read-out: Drug uptake; procedure, shortened: as §1
[34] = Ratio of drug level in brain to plasma in wild type FVB mouse after 3 hrs; format: ADME, cell-free; conditions: read-out: BPR; procedure, shortened: as §1
[35] = Plasma concentration in wild type FVB mouse at 15 mg/kg, iv after 8 hrs; format: ADME, organism-based; design: dose 15 mg/kg, route intravenous; procedure, shortened: as §1
[36] = Ratio of drug level in brain to plasma in rat; format: ADME, cell-free; conditions: read-out: BPR; procedure, shortened: as §2
[37] = Drug uptake in rat brain at 10 mg/kg, sc after 4 hrs; format: ADME, organism-based; design: dose 10 mg/kg, route subcutaneous; conditions: read-out: Drug uptake
Procedure, shortened: (§5)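 Rat PK with subcutaneous dosing at 10 mg/kg. Brain and plasma concentrations determined 4 h after the dose.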

[38] = Plasma concentration in rat at 10 mg/kg, sc after 4 hrs; format: ADME, organism-based; design: dose 10 mg/kg, route subcutaneous; procedure, shortened: as §5

Melanin-concentrating hormone receptor 1, sequence (P97639 whole entry): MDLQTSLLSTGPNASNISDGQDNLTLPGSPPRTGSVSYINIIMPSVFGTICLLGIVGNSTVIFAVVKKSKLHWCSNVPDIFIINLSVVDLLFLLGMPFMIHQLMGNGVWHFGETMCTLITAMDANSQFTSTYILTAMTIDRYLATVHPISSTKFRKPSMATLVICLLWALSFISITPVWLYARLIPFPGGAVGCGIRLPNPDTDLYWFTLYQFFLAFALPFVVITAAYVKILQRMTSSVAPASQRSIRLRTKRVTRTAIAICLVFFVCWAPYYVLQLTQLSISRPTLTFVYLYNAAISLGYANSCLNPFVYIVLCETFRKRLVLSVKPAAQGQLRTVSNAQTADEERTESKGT
Voltage-gated inwardly rectifying potassium channel KCNH2, sequence (Q12809 whole entry): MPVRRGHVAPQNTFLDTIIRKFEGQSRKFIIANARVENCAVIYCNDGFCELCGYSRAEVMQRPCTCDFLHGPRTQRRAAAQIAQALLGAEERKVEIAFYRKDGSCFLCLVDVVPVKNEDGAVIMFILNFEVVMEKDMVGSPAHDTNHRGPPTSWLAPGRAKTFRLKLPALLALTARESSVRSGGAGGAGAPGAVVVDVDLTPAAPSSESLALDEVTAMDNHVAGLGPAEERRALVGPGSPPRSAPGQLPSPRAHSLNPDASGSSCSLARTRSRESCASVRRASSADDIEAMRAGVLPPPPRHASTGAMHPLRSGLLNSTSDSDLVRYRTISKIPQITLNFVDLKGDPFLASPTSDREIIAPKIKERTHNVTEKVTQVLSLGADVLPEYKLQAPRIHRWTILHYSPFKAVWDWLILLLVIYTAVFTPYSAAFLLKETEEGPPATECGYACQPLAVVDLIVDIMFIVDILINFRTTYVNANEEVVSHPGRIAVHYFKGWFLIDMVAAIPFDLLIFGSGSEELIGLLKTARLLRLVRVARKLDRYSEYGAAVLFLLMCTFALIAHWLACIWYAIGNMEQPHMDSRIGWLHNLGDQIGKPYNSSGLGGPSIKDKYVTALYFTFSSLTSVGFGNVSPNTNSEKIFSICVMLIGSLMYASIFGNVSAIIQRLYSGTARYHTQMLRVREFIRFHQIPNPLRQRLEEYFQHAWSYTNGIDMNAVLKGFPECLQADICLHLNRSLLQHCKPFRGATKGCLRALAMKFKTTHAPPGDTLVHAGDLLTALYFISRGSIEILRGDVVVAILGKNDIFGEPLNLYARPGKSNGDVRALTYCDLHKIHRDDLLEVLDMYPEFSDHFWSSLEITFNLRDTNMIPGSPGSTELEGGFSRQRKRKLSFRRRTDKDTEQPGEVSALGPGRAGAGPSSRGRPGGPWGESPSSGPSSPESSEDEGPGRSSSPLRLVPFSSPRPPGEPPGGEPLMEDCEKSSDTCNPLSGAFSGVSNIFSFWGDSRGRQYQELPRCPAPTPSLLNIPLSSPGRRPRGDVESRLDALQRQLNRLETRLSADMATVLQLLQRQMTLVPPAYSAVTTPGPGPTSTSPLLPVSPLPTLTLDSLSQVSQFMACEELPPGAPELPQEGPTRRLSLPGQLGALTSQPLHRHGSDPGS

- concentration at 1 h [1]: 143 ng/g
- Papp [2]: 16.4 ×10⁻⁶ cm/s
- concentration at 1 h [3]: 2280 ng/mL
- Kp at 8 h [4]: 0.28
- concentration at 3 h [5]: 1450 ng/mL
- concentration at 4 h [6]: 11 ng/g
- concentration at 6 h [7]: 148 ng/g
- concentration at 8 h [8]: 1620 ng/g
- concentration at 3 h [9]: 1130 ng/g
- Kp at 6 h [10]: 0.24
- Papp [12]: 4.9 ×10⁻⁶ cm/s
- recovery [13]: 72%
- concentration at 4 h [14]: 48 ng/mL
- Papp B→A at 2 h [15]: 26.3 ×10⁻⁶ cm/s
- Papp A→B at 2 h [16]: 0.2 ×10⁻⁶ cm/s
- Kp at 1 h [17]: 0.28
- concentration at 3 h [18]: 1380 ng/mL
- Kp at 3 h [19]: 0.82
- concentration at 8 h [20]: 144 ng/g
- concentration at 6 h [21]: 623 ng/mL
- recovery [22]: 71%
- concentration at 1 h [23]: 3130 ng/mL
- Ki [24]: 11 nM
- Kp at 8 h [25]: 2.66
- Kp at 1 h [26]: 0.06
- concentration at 1 h [27]: 878 ng/g
- concentration at 6 h [28]: 1580 ng/g
- efflux ratio at 2 h [29]: 144
- Kp at 6 h [30]: 2.3
- concentration at 8 h [31]: 607 ng/mL
- concentration at 6 h [32]: 689 ng/mL
- concentration at 3 h [33]: 172 ng/g
- Kp at 3 h [34]: 0.12
- concentration at 8 h [35]: 538 ng/mL
SMILES: CN1CC(c2c[nH]c3cc(-n4ccc(OCc5ccccc5)cc4=O)ccc23)C1
- IC50 [11]: 12 µM

- concentration at 4 h [6]: 22 ng/g
- concentration at 4 h [14]: 140 ng/mL
- Papp B→A at 2 h [15]: 25.3 ×10⁻⁶ cm/s
- Papp A→B at 2 h [16]: 0.2 ×10⁻⁶ cm/s
- Ki [24]: 6.7 nM
- efflux ratio at 2 h [29]: 150
SMILES: CN1CC(c2c[nH]c3cc(-n4ccc(OCc5ccccc5F)cc4=O)ccc23)C1

- concentration at 4 h [6]: 100 ng/g
- concentration at 4 h [14]: 350 ng/mL
- Papp B→A at 2 h [15]: 53.7 ×10⁻⁶ cm/s
- Papp A→B at 2 h [16]: 0.9 ×10⁻⁶ cm/s
- Ki [24]: 7.8 nM
- efflux ratio at 2 h [29]: 60
SMILES: CN1CC(c2c[nH]c3cc(-n4ccc(-c5ccc(Cl)cc5)cc4=O)ccc23)C1

- Kp [36]: 0.03
- concentration at 4 h [37]: 110 ng/g
- Ki [24]: 11 nM
- concentration at 4 h [38]: 4000 ng/mL
SMILES: CN1CC(c2cn(C)c3cc(-n4ccc(OCc5ccccc5)cc4=O)ccc23)C1

- concentration at 4 h [6]: 49 ng/g
- concentration at 4 h [14]: 310 ng/mL
- Papp B→A at 2 h [15]: 34.1 ×10⁻⁶ cm/s
- Papp A→B at 2 h [16]: 0.4 ×10⁻⁶ cm/s
- Ki [24]: 5.2 nM
- efflux ratio at 2 h [29]: 88
SMILES: COCCN1CC(c2c[nH]c3cc(-n4ccc(OCc5ccccc5)cc4=O)ccc23)C1

- concentration at 4 h [6]: 130 ng/g
- concentration at 4 h [14]: 620 ng/mL
- Papp B→A at 2 h [15]: 58.9 ×10⁻⁶ cm/s
- Papp A→B at 2 h [16]: 1.4 ×10⁻⁶ cm/s
- Ki [24]: 4.3 nM
- efflux ratio at 2 h [29]: 43
SMILES: O=c1cc(OCc2ccccc2)ccn1-c1ccc2c(C3CN(CCF)C3)c[nH]c2c1

- Kp [36]: 0.8
- concentration at 4 h [6]: 810 ng/g
- concentration at 4 h [14]: 1000 ng/mL
- Papp B→A at 2 h [15]: 45.4 ×10⁻⁶ cm/s
- Papp A→B at 2 h [16]: 7.1 ×10⁻⁶ cm/s
- Ki [24]: 9 nM
- efflux ratio at 2 h [29]: 6.4
SMILES: Cn1cc(C2CN(CCF)C2)c2ccc(-n3ccc(-c4ccc(F)cc4)cc3=O)cc21

- concentration at 4 h [6]: 27 ng/g
- concentration at 4 h [14]: 130 ng/mL
- Ki [24]: 2.4 nM
SMILES: O=c1cc(OCc2ccccc2)ccn1-c1ccc2c(c1)CCN2C1CNC1

- concentration at 4 h [6]: 780 ng/g
- concentration at 4 h [14]: 500 ng/mL
- Papp B→A at 2 h [15]: 36.5 ×10⁻⁶ cm/s
- Papp A→B at 2 h [16]: 2.6 ×10⁻⁶ cm/s
- Ki [24]: 2.5 nM
- efflux ratio at 2 h [29]: 14
SMILES: CN1CC(N2CCc3cc(-n4ccc(OCc5ccccc5)cc4=O)ccc32)C1

- concentration at 4 h [6]: 520 ng/g
- concentration at 4 h [14]: 420 ng/mL
- Papp B→A at 2 h [15]: 38.2 ×10⁻⁶ cm/s
- Papp A→B at 2 h [16]: 17.7 ×10⁻⁶ cm/s
- Ki [24]: 4.9 nM
- efflux ratio at 2 h [29]: 2.2
SMILES: O=c1cc(OCc2ccccc2)ccn1-c1ccc2c(c1)CCN2C1CN(CCF)C1

- Kp [36]: > 3
- concentration at 4 h [6]: 600 ng/g
- concentration at 4 h [14]: 190 ng/mL
- Ki [24]: 4.9 nM
SMILES: CN1CC(N2CCc3cc(-n4ccc(-c5ccc(Cl)cc5)cc4=O)ccc32)C1

- concentration at 4 h [6]: 1100 ng/g
- concentration at 4 h [14]: 650 ng/mL
- Papp B→A at 2 h [15]: 30.1 ×10⁻⁶ cm/s
- Papp A→B at 2 h [16]: 28.9 ×10⁻⁶ cm/s
- Ki [24]: 6.5 nM
- efflux ratio at 2 h [29]: 1
SMILES: O=c1cc(-c2ccc(Cl)cc2)ccn1-c1ccc2c(c1)CCN2C1CN(CCF)C1
